# Rows were chosen to be rich in hits. Some 1.2% of all compounds tested hit in one or more screens of this group.
# DDE Tn7 FP inh: inhibitors of Tn7 peptide binding to fibrin DD(E), primary screen, biochemical, fluorescence polarization, human fibrin, Tn7 probe; inhibition, % at 8.3 µM; 370,000 tested, 0.13% active; FP displacement of FITC-Tn7 peptide from fibrin DD(E); 0% = median of compound wells per plate; AID 720508, 2013; Fibrinogen beta chain (Homo sapiens), P02675;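 active = inhibition above the mean of compounds falling within the control limits plus 3 SD of them, cut at about 14% in these data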;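 also: 0% = plate median of compound wells and 100% = 10 µM Aha-Tn7 peptide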
# Target sequence (P02675 whole entry, looked up): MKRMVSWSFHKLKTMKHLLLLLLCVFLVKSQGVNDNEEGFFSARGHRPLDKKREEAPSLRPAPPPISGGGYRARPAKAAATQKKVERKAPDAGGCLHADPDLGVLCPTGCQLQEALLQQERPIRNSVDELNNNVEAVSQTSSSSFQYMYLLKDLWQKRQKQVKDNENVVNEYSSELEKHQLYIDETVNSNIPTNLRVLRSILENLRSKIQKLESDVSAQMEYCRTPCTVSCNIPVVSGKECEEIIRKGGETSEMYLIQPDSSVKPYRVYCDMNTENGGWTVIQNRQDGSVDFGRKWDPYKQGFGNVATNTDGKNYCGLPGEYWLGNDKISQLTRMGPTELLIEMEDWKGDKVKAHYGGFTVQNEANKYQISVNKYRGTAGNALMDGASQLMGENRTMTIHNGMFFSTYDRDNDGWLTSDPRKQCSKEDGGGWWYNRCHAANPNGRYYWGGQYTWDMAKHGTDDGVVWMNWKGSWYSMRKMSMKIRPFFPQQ
#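 Assay system: human fibrin DD(E). Input: DD(E) 2 µM final. Medium: Tris buffer with calcium and detergent, pH 7.8. Compound dosing: single point at 8.3 µM. Timing: 10 min plus 3 h, room temperature. Technique: fluorescence polarization of the labelled Tn7 tracer. Read-out: percent inhibition. Replicates: singlicate testing.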
# DDE Tn6 FP inh: inhibitors of Tn6 peptide binding to fibrin DD(E), primary screen, biochemical, fluorescence polarization, human fibrin, Tn6 probe. 370,000 tested, 0.21% active. Fibrin DD(E) TRITC-Tn6 fluorescence polarization displacement. Fibrinogen beta chain (Homo sapiens), P02675. inhibition, % at 8.3 µM;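 active = inhibition above a per-campaign cutoff: mean of compounds within control limits plus 3 SD, cut at about 15% in these data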;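 also: 0% = median of all compound wells on the plate and 100% = blocking peptide control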
# CRFBP-R2 block: antagonists of CRF-BP/CRF-R2 complex, primary screen, cell-based, HEK293, calcium dye fluorescence, uHTS | CRF-induced calcium fluorescence | inhibition, % at 11.8 µM | 350,000 tested, 0.59% active;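 active = inhibition of the ligand-induced calcium signal above about 50% at the single tested concentration, limit read from the data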
# CRFR2-BP ag: agonists of CRF-BP/CRF-R2 complex, primary screen, cell-based, HEK293, calcium dye fluorescence, uHTS | CRF-binding protein / CRF receptor 2 complex (human) | calcium dye fluorescence (FLIPR); percent of saturating CRF peptide response | activation, % at 13.2 µM | 350,000 tested, 0.46% active;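 active = activation of at least 50%, plus an integration ratio under a set limit after plate pattern correction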;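 also: plate controls were neutral control wells without compound for no effect and CRF at EC100 for full effect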
# * marks the source's active call; other numbers are inactive results; nt = no result shown.
SMILES,DDE Tn7 FP inh,DDE Tn6 FP inh,CRFBP-R2 block,CRFR2-BP ag
COc1ccc(C(=O)N/N=C/c2sc3ccccc3c2O)cc1,nt,nt,-73.3,50.5*
COc1ccc2ccccc2c1CNCCCN1CCOCC1,11.4,1.8,66.7*,-2.0
Nc1c(C(=O)c2ccccc2)sc2nsc(SCCN3CCCC3)c12,0.9,-6.2,-79.9,102.2*
O=C(COC(=O)c1cccs1)Nc1cccc(S(=O)(=O)NC2=NCCCCC2)c1,-1.7,3.2,2.0,-0.5
CN(CCOC(=O)c1cc2ccccc2o1)C1CN(Cc2cn(Cc3ccccc3C(F)(F)F)nn2)S(=O)(=O)C1 (stereo not drawn),4.8,-0.2,nt,nt
CCc1nc2c(OCc3cc(Cl)cc(Cl)c3)cccn2c1N(C)C(=O)c1ccccc1F,-5.7,3.1,nt,nt
Cc1cc(C(C2C(=O)CC(C)(C)CC2=O)C2C(=O)CC(C)(C)CC2=O)cc(C)c1OC(F)F,3.4,13.5,26.6,58.7*
Cc1ccc(-n2c(O)c(C=Nc3ccccc3-c3n[nH]c(=S)[nH]c3=O)c3ccccc3c2=O)c(C)c1,-2.4,-6.3,53.0*,-0.7
CC(C)COC(=O)N1CCCC(c2cc(C(=O)Nc3ccccc3Cl)no2)C1 (stereo not drawn),4.2,1.9,nt,nt
N#C/C(=C\C=C\c1ccccc1)c1nc(-c2ccc3c(c2)OCO3)cs1,-5.3,-3.7,-74.0,64.9*
Cc1nc(-c2ccncc2)nc(NCCNc2ccc(C(F)(F)F)cn2)c1Cl,0.5,0.4,117.6*,2.8
Cc1nc2c(C)cccc2cc1C(=O)N/N=C/c1ccc(O)cc1,4.4,6.5,71.1*,-10.7
CN(C)c1c([N+](=O)[O-])ncn1C,-0.5,-10.4,53.7*,0.3
O=C(CCCc1nc(-c2ccccc2)no1)NC1CCCCC1,2.8,0.5,8.6,1.9
COc1cc(N)c2ncccc2c1SC,2.3,6.0,-20.6,7.0
O=C(c1ccc(S(=O)(=O)Nc2ccccc2)cc1)N1CCCC(C(F)(F)F)C1 (stereo not drawn),5.0,2.4,-65.3,72.9*
COCCn1c(SCc2nnc(-c3ccccc3)o2)nc2sc3c(c2c1=O)CCC3,2.2,1.1,54.8*,1.1
CCc1ccccc1NC(=O)NCc1ccccn1,2.5,-0.8,0.5,0.2
CCC(c1nnnn1C1CCCC1)N1CCN(Cc2ccccc2)CC1 (stereo not drawn),-7.1,-6.0,102.6*,-1.4
Cc1onc(-c2ccccc2)c1C(=O)N/N=C/c1cc(Br)c(Br)o1,7.3,-4.0,103.4*,2.0
CC(N=C1NS(=O)(=O)c2ccccc21)C(=O)N1CCc2ccccc2C1 (stereo not drawn),2.0,-4.0,105.8*,1.3
CC(C)c1ccc(S(=O)(=O)N2CCN(CC(O)CN3CCOCC3)CC2)cc1 (stereo not drawn),-0.6,4.0,-9.6,-0.2
C1=C(c2ccccc2)Nc2ncnn2C1c1ccccc1 (stereo not drawn),0.8,1.8,-0.7,15.8
CCc1ccc(N2CC(C(=O)Nc3ccccc3N3CCCC3)CC2=O)cc1 (stereo not drawn),-6.0,0.0,-9.3,-2.5
COc1ccc([C@H]2OC(=O)C[C@H]2C(=O)N2CCN(c3ccccc3Cl)CC2)cc1OC,3.3,1.2,nt,nt
SMILES,DDE Tn7 FP inh,DDE Tn6 FP inh,CRFBP-R2 block,CRFR2-BP ag
COc1ccc(CNS(=O)(=O)NCc2ccccc2)cc1OC,-1.2,4.5,-284.9,274.5*
C=CCN1C(c2ccc(Br)cc2)=CS/C1=C(/C#N)c1nnc(N2CCOCC2)n1-c1ccccc1,0.3,1.4,11.5,-0.1
COc1ccc(-n2c(SCC(=O)Nc3ccccc3-c3ccccc3)nnc2-c2ccccn2)cc1,1.5,13.3,nt,nt
CN(c1ccccc1)S(=O)(=O)c1ccc(NC(=O)c2ccco2)cc1,-1.5,0.6,-47.8,3.4
O=S1(=O)c2c(cccc2N2CCSCC2)Oc2ccccc2CN1Cc1cn(Cc2ccccc2C(F)(F)F)nn1,-9.6,-7.9,nt,nt
N#C/C(=N\Nc1cccc(Cl)c1)C(=O)c1ccccc1,-1.3,5.9,46.7,57.6*
O=C(CN(CCc1ccccc1)S(=O)(=O)c1ccc(F)cc1)N1CCOCC1,-4.2,1.5,nt,nt
O=C(COC(=O)[C@H](Cc1ccccc1)NC(=O)c1ccco1)NCc1ccccc1,0.1,-9.7,-72.0,78.8*
Cc1cccc2cc(/C=N/NC(=O)c3ccncc3)c(Cl)nc12,2.2,1.7,-8.1,-2.6
OC(c1cccnc1)c1nc(/C=C/c2ccc(C(F)(F)F)cc2)cs1 (stereo not drawn),10.4,-0.7,nt,nt
O=C(/C=C/c1cn(CC(O)CN2CCCCC2)c2ccccc12)c1ccccc1 (stereo not drawn),0.7,3.2,-18.4,7.8
CCCCC(C(=O)O)C(C)CC(=O)Nc1nncs1 (stereo not drawn),-4.8,-0.8,77.0*,2.6
O=C(Cc1c[nH]c2ccccc12)Nc1ccc(Nc2cccnc2)c(-c2cc(F)cc(F)c2)c1,6.0,3.2,nt,nt
CCN(CC)C(=O)c1c(C)nc2ccccn12,nt,nt,85.4*,-7.8
O=C(Nc1cccc(Cl)c1)Nc1cc(S(=O)(=O)N2CCCCC2)ccc1Cl,4.7,55.1*,-10.2,4.6
CN(C)c1ccc(/C=C/C(=O)c2ccc3c(c2)OCO3)cc1,-30.0,4.8,-87.5,135.4*
CCN1CC=C2C(C#N)=C(N)C(C#N)(C#N)[C@H](c3cccc(OC)c3OC)[C@H]2C1,3.5,1.9,-37.0,32.5
COc1cccc(N2CCN(S(=O)(=O)c3c(C)[nH]c(C)c3C(=O)N3CCCC3)CC2)c1,-0.8,0.4,120.0*,1.8
COc1cc(CCC(=O)Nc2cc(C)cc(C)c2)cc(OC)c1OC,-5.9,2.3,19.7,-1.0
Nc1ccc2cc3[nH]c4cc(N)ccc4c3nc2c1,-9.0,-11.4,-130.1,175.4*
C[C@H](O)[C@@H]1CN2CCc3ccc(N4CCOCC4)cc3[C@@H]2C[C@@H]1N(C)C(=O)c1cccc(Cl)c1,-3.3,1.5,nt,nt
O[C@H](COc1cccc(Cl)c1)CN1CCC(C(O)(c2ccccc2)c2ccccc2)CC1,-2.5,4.4,nt,nt
COc1ccccc1NC(=O)C(C)Sc1nnnn1C (stereo not drawn),-0.6,-3.2,5.0,1.1
COc1ccc(-c2nnc(SCC(=O)Nc3ccc(S(=O)(=O)Nc4cc(C)nc(C)n4)cc3)n2-c2ccc(OC)cc2)cc1,3.5,-4.6,nt,nt
COc1ccc(CCNc2nc(N3CCCCC3)nc(N3CCCCC3)n2)cc1OC,-0.6,1.0,74.0*,0.2
Cc1onc(-c2ccccc2)c1C(=O)NNC(=S)NC(=O)/C=C/c1ccccc1,-8.3,0.1,-26.3,65.5*
C=CCn1c(SCc2ccc(F)cc2)nc2c1c(=O)[nH]c(=O)n2C,8.9,3.8,62.1*,-2.9
NC(=O)CS(=O)(=O)c1nc2ccccc2n1Cc1ccccc1F,5.6,-1.6,118.2*,2.2

# Screening results: PubChem, several laboratories
